In ChEMBL document CHEMBL1944618, “Synthesis and antifungal activity of a new series of 2-(1H-imidazol-1-yl)-1-phenylethanol derivatives” (Eur J Med Chem, 2012):
Converted amounts (≈) assume the structure as drawn.

Legend:
[1] = system: Candida parapsilosis; assay: Antifungal activity against Candida parapsilosis DSM 11224 after 48 hrs by M27-A3 CLSI method; type: functional
Outline: (§1)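 Broth microdilution in RPMI 1640, two-fold serial dilutions, final test range 0.125–64 µg mL-1 (fluconazole reference 0.0078–128 µg mL-1). Inoculum 1.0×10^3–1.5×10^3 cells mL-1 from yeasts grown 24 h at 35 °C on Sabouraud dextrose agar. Incubation 35 °C, read at 48 h. MIC = lowest concentration giving >50% turbidity decrease versus growth control. Run three times in triplicate. C. parapsilosis ATCC22019 served as QC.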

[2] = system: Candida; assay: Antifungal activity against Candida sp. after 48 hrs by M27-A3 CLSI method; type: functional; outline: as §1
[3] = system: Candida albicans; assay: Antifungal activity against Candida albicans ATCC 10231 after 48 hrs by M27-A3 CLSI method; type: functional; conditions: ATCC 10231, 48 h; outline: as §1
[4] = system: Nakaseomyces glabratus; assay: Antifungal activity against Candida glabrata PMC 0805 after 48 hrs by M27-A3 CLSI method; type: functional; conditions: PMC 0805, 48 h; outline: as §1
[5] = system: Candida parapsilosis; assay: Antifungal activity against Candida parapsilosis ATCC 22019 after 48 hrs by M27-A3 CLSI method; type: functional; conditions: Lodderomyces parapsilosis, ATCC 22019, 48 h; outline: as §1
[6] = system: Candida tropicalis; assay: Antifungal activity against Candida tropicalis PMC 0910 after 48 hrs by M27-A3 CLSI method; type: functional; conditions: PMC 0910, 48 h; outline: as §1
[7] = system: Candida albicans; assay: Antifungal activity against Candida albicans ATCC 3153 after 48 hrs by M27-A3 CLSI method; type: functional; conditions: ATCC 3153, 48 h; outline: as §1
[8] = system: Candida albicans; assay: Antifungal activity against Candida albicans after 48 hrs by M27-A3 CLSI method; type: functional; outline: as §1
[9] = system: Candida tropicalis; assay: Antifungal activity against Candida tropicalis DSM 11953 after 48 hrs by M27-A3 CLSI method; type: functional; conditions: DSM 11953, 48 h; outline: as §1
[10] = system: Candida albicans; assay: Antifungal activity against Candida albicans ATCC 24433 after 48 hrs by M27-A3 CLSI method; type: functional; outline: as §1
[11] = system: Candida albicans; assay: Antifungal activity against Candida albicans ATCC 76615 after 48 hrs by M27-A3 CLSI method; type: functional; conditions: ATCC 76615, 48 h; outline: as §1
[12] = system: Pichia kudriavzevii; assay: Antifungal activity against Candida krusei DSM 6128 after 48 hrs by M27-A3 CLSI method; type: functional; conditions: DSM 6128, 48 h; outline: as §1
[13] = system: Pichia kudriavzevii; assay: Antifungal activity against Candida krusei PMC 0613 after 48 hrs by M27-A3 CLSI method; type: functional; outline: as §1
[14] = system: Candida tropicalis; assay: Antifungal activity against Candida tropicalis DSM11953 after 48 hrs by M27-A3 CLSI method
[15] = Lodderomyces parapsilosis, DSM 11224, 48 h, read-out: MIC
[16] = Candida albicans, ATCC 24433, 48 h, read-out: MIC
[17] = Pichia kudriavzevii, PMC 0613, 48 h, read-out: MIC

With CC(C)c1ccc(NC(=O)OC(Cn2ccnc2)c2ccc(F)cc2)cc1 (racemic) the MIC [1, 15] was 16 µg/mL (≈ 43.5 µM), the MIC [2] was 68.4 µg/mL (≈ 186 µM) and the MIC50 [2] was 4 µg/mL (≈ 10.9 µM). The MIC90 [2] was 128 µg/mL (≈ 348 µM), the MIC [3] was 2 µg/mL (≈ 5.44 µM) and the MIC [4] was greater than 64 µg/mL. The MIC [5] was greater than 64 µg/mL, the MIC [6] was 4 µg/mL (≈ 10.9 µM) and the MIC [7] was 16 µg/mL (≈ 43.5 µM). It also gave an MIC [8] of 39.6 µg/mL (≈ 108 µM), an MIC50 [8] of 16 µg/mL (≈ 43.5 µM) and an MIC90 [8] of 64 µg/mL (≈ 174 µM). It also gave an MIC [9] greater than 64 µg/mL, an MIC [10, 16] of 1 µg/mL (≈ 2.72 µM) and an MIC [11] of no less than 64 µg/mL. For the same compound, the MIC [12] was 16 µg/mL (≈ 43.5 µM) and the MIC [13, 17] was 64 µg/mL (≈ 174 µM).
Compound O=C(COc1ccccc1)OC(Cn1ccnc1)c1ccc(F)cc1 (racemic) has an MIC [1, 15] of 4 µg/mL (≈ 11.8 µM), an MIC [2] of 61.1 µg/mL (≈ 180 µM) and an MIC50 [2] of 4 µg/mL (≈ 11.8 µM). For the same compound, the MIC90 [2] was 128 µg/mL (≈ 376 µM), the MIC [3] was 8 µg/mL (≈ 23.5 µM) and the MIC [4] was 16 µg/mL (≈ 47 µM). It also gave an MIC [5] greater than 64 µg/mL, an MIC [6] of 1 µg/mL (≈ 2.94 µM) and an MIC [7] of no less than 64 µg/mL. For the same compound, the MIC [8] was 76.6 µg/mL (≈ 225 µM), the MIC50 [8] was 64 µg/mL (≈ 188 µM) and the MIC90 [8] was 128 µg/mL (≈ 376 µM). The MIC [9] was greater than 64 µg/mL, the MIC [10, 16] was 16 µg/mL (≈ 47 µM) and the MIC [11] was greater than 64 µg/mL. It also gave an MIC [12] greater than 64 µg/mL and an MIC [13, 17] of 16 µg/mL (≈ 47 µM).
In the case of O=C(OC(Cn1ccnc1)c1ccc(F)cc1)c1ccc(-c2ccccc2)cc1 (single isomer, unassigned; (+)), the MIC [1] is reported as 35.55 µg/mL (≈ 92 µM), the MIC [14] is reported as 32 µg/mL (≈ 82.8 µM) and the MIC [10] is reported as 64 µg/mL (≈ 166 µM). It also gave an MIC [13] of 64 µg/mL (≈ 166 µM).
O=C(Nc1cc(Cl)nc(Cl)c1)OC(Cn1ccnc1)c1ccc(Cl)cc1 (racemic) was tested, and the MIC [1, 15] was greater than 64 µg/mL, the MIC [2] was 121 µg/mL (≈ 294 µM) and the MIC50 [2] was 128 µg/mL (≈ 311 µM). It also gave an MIC90 [2] of 128 µg/mL (≈ 311 µM), an MIC [3] greater than 64 µg/mL and an MIC [4] greater than 64 µg/mL. The MIC [5] was greater than 64 µg/mL, the MIC [6] was greater than 64 µg/mL and the MIC [7] was greater than 64 µg/mL. The MIC [8] was 119 µg/mL (≈ 289 µM), the MIC50 [8] was 128 µg/mL (≈ 311 µM) and the MIC90 [8] was 128 µg/mL (≈ 311 µM). It also gave an MIC [9] greater than 64 µg/mL, an MIC [10, 16] greater than 64 µg/mL and an MIC [11] greater than 64 µg/mL. For the same compound, the MIC [12] was greater than 64 µg/mL and the MIC [13, 17] was greater than 64 µg/mL.
For OC(Cn1ccnc1)c1ccccc1 (racemic), the MIC [1, 15] was no less than 64 µg/mL, the MIC [2] was 98.5 µg/mL (≈ 523 µM) and the MIC50 [2] was 64 µg/mL (≈ 340 µM). The MIC90 [2] was 128 µg/mL (≈ 680 µM), the MIC [3] was greater than 64 µg/mL and the MIC [4] was greater than 64 µg/mL. The MIC [5] was no less than 64 µg/mL, the MIC [6] was greater than 64 µg/mL and the MIC [7] was no less than 64 µg/mL. For the same compound, the MIC [8] was 107 µg/mL (≈ 567 µM), the MIC50 [8] was 128 µg/mL (≈ 680 µM) and the MIC90 [8] was 128 µg/mL (≈ 680 µM). The MIC [9] was 64 µg/mL (≈ 340 µM), the MIC [10, 16] was 64 µg/mL (≈ 340 µM) and the MIC [11] was greater than 64 µg/mL. It also gave an MIC [12] greater than 64 µg/mL and an MIC [13, 17] greater than 64 µg/mL.
In the case of Cl.O=C(OC(Cn1ccnc1)c1ccc(F)cc1)c1cccc(C(F)(F)F)c1 (racemic; 4b), the MIC [1, 15] is reported as 8 µg/mL, the MIC [2] is reported as 22.6 µg/mL and the MIC50 [2] is reported as 16 µg/mL. It also gave an MIC90 [2] of 32 µg/mL, an MIC [3] of 8 µg/mL and an MIC [4] of 32 µg/mL. It also gave an MIC [5] of 32 µg/mL, an MIC [6] of 1 µg/mL and an MIC [7] of 8 µg/mL. It also gave an MIC [8] of 34.3 µg/mL, an MIC50 [8] of 8 µg/mL and an MIC90 [8] of 64 µg/mL. The MIC [9] was 32 µg/mL, the MIC [10, 16] was 8 µg/mL and the MIC [11] was no less than 64 µg/mL. The MIC [12] was 64 µg/mL and the MIC [13, 17] was 16 µg/mL.
O=C(OC(Cn1ccnc1)c1ccc(F)cc1)c1cccc(C(F)(F)F)c1 (racemic; 3b) showed an MIC [1, 15] of 4 µg/mL (≈ 10.6 µM), an MIC [2] of 52.9 µg/mL (≈ 140 µM) and an MIC50 [2] of 8 µg/mL (≈ 21.1 µM). For the same compound, the MIC90 [2] was 128 µg/mL (≈ 338 µM), the MIC [3] was 8 µg/mL (≈ 21.1 µM) and the MIC [4] was greater than 64 µg/mL. For the same compound, the MIC [5] was greater than 8 µg/mL, the MIC [6] was greater than 64 µg/mL and the MIC [7] was 2 µg/mL (≈ 5.29 µM). For the same compound, the MIC [8] was 27.7 µg/mL (≈ 73.2 µM), the MIC50 [8] was 8 µg/mL (≈ 21.1 µM) and the MIC90 [8] was 16 µg/mL (≈ 42.3 µM). For the same compound, the MIC [9] was 4 µg/mL (≈ 10.6 µM), the MIC [10, 16] was 16 µg/mL (≈ 42.3 µM) and the MIC [11] was greater than 64 µg/mL. The MIC [12] was greater than 64 µg/mL and the MIC [13, 17] was 8 µg/mL (≈ 21.1 µM).
Compound O=C(OC(Cn1ccnc1)c1ccccc1)c1cccc(C(F)(F)F)c1 (racemic) has an MIC [1, 15] of 8 µg/mL (≈ 22.2 µM), an MIC [2] of 85 µg/mL (≈ 236 µM) and an MIC50 [2] of 64 µg/mL (≈ 178 µM). It also gave an MIC90 [2] of 128 µg/mL (≈ 355 µM), an MIC [3] of 32 µg/mL (≈ 88.8 µM) and an MIC [4] greater than 64 µg/mL. It also gave an MIC [5] of 64 µg/mL (≈ 178 µM), an MIC [6] of 32 µg/mL (≈ 88.8 µM) and an MIC [7] of no less than 64 µg/mL. For the same compound, the MIC [8] was 91.4 µg/mL (≈ 254 µM), the MIC50 [8] was 64 µg/mL (≈ 178 µM) and the MIC90 [8] was 128 µg/mL (≈ 355 µM). It also gave an MIC [9] greater than 64 µg/mL, an MIC [10, 16] of no less than 64 µg/mL and an MIC [11] of no less than 64 µg/mL. It also gave an MIC [12] greater than 64 µg/mL and an MIC [13, 17] of 64 µg/mL (≈ 178 µM).
Compound Cl.O=C(OC(Cn1ccnc1)c1ccc(Cl)cc1)c1cccc(C(F)(F)F)c1 (racemic) has an MIC [1, 15] of 8 µg/mL, an MIC [2] of 43.8 µg/mL and an MIC50 [2] of 32 µg/mL. It also gave an MIC90 [2] of 128 µg/mL, an MIC [3] of 4 µg/mL and an MIC [4] of 32 µg/mL. For the same compound, the MIC [5] was greater than 64 µg/mL, the MIC [6] was 0.5 µg/mL and the MIC [7] was 8 µg/mL. For the same compound, the MIC [8] was 46.3 µg/mL, the MIC50 [8] was 8 µg/mL and the MIC90 [8] was 16 µg/mL. It also gave an MIC [9] of 32 µg/mL, an MIC [10, 16] of 8 µg/mL and an MIC [11] greater than 64 µg/mL. For the same compound, the MIC [12] was 32 µg/mL and the MIC [13, 17] was 32 µg/mL.
